Target: Cytochrome P450 2C19 (Homo sapiens, UniProt P33261)
Experiment: Inhibition of CYP2C19 (unknown origin) using LuciferinH-EG as substrate at 10 uM preincubated with enzyme and substrate for 5 mins followed by addition of NADPH regeneration system and measured after 60 mins by luminescence method
Assay type: ADME
Summary of the method: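 P450-Glo luminescence assays with these substrates: Luciferin-ME (CYP1A2), Luciferin-PPXE (CYP3A4), Luciferin-H (CYP2C9), LuciferinH-EG (CYP2C19), Luciferin-ME-EG (CYP2D6). Compounds run in 1/3 serial dilutions from 10 µM in 0.5% DMSO with enzyme and substrate. After 5 min preincubation, NADPH regeneration reagent added; 60 min at 37 °C, then detection reagent for 30 min. Background subtracted.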

Sequence of Cytochrome P450 2C19 (P33261 whole entry): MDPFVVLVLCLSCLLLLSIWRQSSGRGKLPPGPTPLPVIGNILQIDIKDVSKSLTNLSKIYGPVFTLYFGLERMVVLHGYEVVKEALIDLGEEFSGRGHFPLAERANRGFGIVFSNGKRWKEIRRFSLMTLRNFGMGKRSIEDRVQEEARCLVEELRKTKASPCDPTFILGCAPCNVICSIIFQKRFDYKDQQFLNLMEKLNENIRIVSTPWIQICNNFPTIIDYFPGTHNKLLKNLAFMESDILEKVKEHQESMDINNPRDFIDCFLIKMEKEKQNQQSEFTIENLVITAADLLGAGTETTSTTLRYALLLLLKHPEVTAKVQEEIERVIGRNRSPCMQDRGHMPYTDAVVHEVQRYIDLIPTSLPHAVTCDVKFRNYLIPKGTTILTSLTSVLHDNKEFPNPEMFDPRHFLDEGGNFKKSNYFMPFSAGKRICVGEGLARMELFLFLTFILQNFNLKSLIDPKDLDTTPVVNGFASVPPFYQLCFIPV

IC50: > 30 µM
SMILES: COc1ncc2cc1NS(=O)(=O)c1cccc(c1)C(=O)NCc1cncc(c1)-c1cnc3ccc-2cn13
